Reference: ChEMBL document CHEMBL2202981, “Synthesis and cytotoxicity evaluation of highly functionalized pyranochromenes and pyranopyrans” (Bioorg Med Chem Lett, 2012)

Experiments:
Type in all cases: functional, cell-based
HeLa = assay: Cytotoxicity against human HeLa cells by MTT assay
Procedure, shortened: (§1)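 MTT assay on four human tumour lines: A549 (alveolar adenocarcinoma epithelial), HeLa (cervical cancer), MDA-MB-231 and MCF7 (breast adenocarcinoma). Dose-response curves were plotted from absorbance data, and IC50 was calculated from them. Each value is the average of two independent experiments.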

MCF7 = assay: Cytotoxicity against human MCF7 cells by MTT assay; procedure, shortened: as §1
MDA-MB-231 = assay: Cytotoxicity against human MDA-MB-231 cells by MTT assay; procedure, shortened: as §1
A549 = assay: Cytotoxicity against human A549 cells by MTT assay
[1] = Homo sapiens, HeLa, read-out: IC50
[2] = Homo sapiens, MCF7, read-out: IC50
[3] = Homo sapiens, MDA-MB-231, read-out: IC50
[4] = Homo sapiens, A549, read-out: IC50

Compound | IC50 (HeLa; [1]) | IC50 (MCF7; [2]) | IC50 (MDA-MB-231; [3]) | IC50 (A549; a549) | IC50 (HeLa; hela) | IC50 (MCF7; mcf7) | IC50 (MDA-MB-231; mda-mb-231) | IC50 (A549; [4])
CCOC(=O)C1C(c2ccc(F)cc2)c2c(c3ccccc3oc2=O)OC1(O)C(F)(F)F (racemic) | 11 µM | 7.67 µM | 11.3 µM | Not Active | – | – | – | –
CCOC(=O)C1C(c2ccc(C#N)cc2)c2c(c3ccccc3oc2=O)OC1(O)C(F)(F)F (racemic) | – | – | – | Not Active | Not Active | Not Active | Not Active | –
CCOC(=O)C1C(c2ccc(OC)cc2)c2c(c3ccccc3oc2=O)OC1(O)C(F)(F)F (racemic) | 11.2 µM | 71.7 µM | 2.2 µM | – | – | – | – | 82.4 µM
CCOC(=O)C1C(c2ccc(O)cc2)c2c(c3ccccc3oc2=O)OC1(O)C(F)(F)F (racemic) | – | – | – | Not Active | Not Active | Not Active | Not Active | –
CCOC(=O)C1C(c2ccc(O)c(OC)c2)c2c(c3ccccc3oc2=O)OC1(O)C(F)(F)F (racemic) | – | – | – | Not Active | Not Active | Not Active | Not Active | –
CCOC(=O)C1C(c2ccc(C(C)C)cc2)c2c(c3ccccc3oc2=O)OC1(O)C(F)(F)F (racemic) | – | – | – | Not Active | Not Active | Not Active | Not Active | –
CCOC(=O)C1C(c2ccc(OC)c(OC)c2)c2c(c3ccccc3oc2=O)OC1(O)C(F)(F)F (racemic) | 87 µM | 53.9 µM | 7.71 µM | – | – | – | – | 34.3 µM
CCOC(=O)C1C(c2ccc([N+](=O)[O-])cc2)c2c(c3cc(F)ccc3oc2=O)OC1(O)C(F)(F)F (racemic) | – | – | – | Not Active | Not Active | Not Active | Not Active | –
CCOC(=O)C1C(c2ccc(F)cc2)c2c(c3cc(F)ccc3oc2=O)OC1(O)C(F)(F)F (racemic) | – | – | – | Not Active | Not Active | Not Active | Not Active | –
CCOC(=O)C1C(c2ccc(C#N)cc2)c2c(c3cc(F)ccc3oc2=O)OC1(O)C(F)(F)F (racemic) | – | – | – | Not Active | Not Active | Not Active | Not Active | –
CCOC(=O)C1C(c2ccc(O)cc2)c2c(c3cc(F)ccc3oc2=O)OC1(O)C(F)(F)F (racemic) | 11.5 µM | 6.54 µM | 6.61 µM | – | – | – | – | 33.9 µM
CCOC(=O)C1C(c2cccnc2)c2c(c3ccccc3oc2=O)OC1(O)C(F)(F)F (racemic) | – | – | – | Not Active | Not Active | Not Active | Not Active | –
CCOC(=O)C1C(c2ccc(C)cc2)c2oc(CO)cc(=O)c2OC1(O)C(F)(F)F (racemic) | – | – | – | Not Active | Not Active | Not Active | Not Active | –
CCOC(=O)C1C(c2ccc(OC)cc2)c2oc(CO)cc(=O)c2OC1(O)C(F)(F)F (racemic) | – | – | – | Not Active | Not Active | Not Active | Not Active | –
CCOC(=O)C1C(c2ccc(O)cc2)c2oc(CO)cc(=O)c2OC1(O)C(F)(F)F (racemic) | – | – | – | Not Active | Not Active | Not Active | Not Active | –
COc1cccc2c1C(=O)c1c(O)c3c(c(O)c1C2=O)C[C@@](O)(C(=O)CO)C[C@@H]3O[C@H]1C[C@H](N)[C@H](O)[C@H](C)O1 [DOXORUBICIN] | < 1 µM | – | < 1 µM | – | – | – | – | –
